ChEMBL document CHEMBL1147045, “Targeting thioredoxin reductase is a basis for cancer therapy by arsenic trioxide” (2007)
The source made the active and inactive calls. The rule behind the calls is not given here.

Assays:
MCF7 [1] = experiment: Reduction of glutathione synthesis in human MCF7 cells at 25 uM after 25 hrs; assay type: functional; set-up: scale not given: the % may be the effect or the level left
Escherichia coli = experiment: Inhibition of Escherichia coli thioredoxin upto 5 uM by insulin reduction method
In short: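 25 nM E. coli TrxR plus 2 μM E. coli Trx were preincubated with ATO for 30 min in 50 mM Tris·HCl/1 mM EDTA pH 7.5 with 200 μM NADPH. Then 200 μM NADPH/160 μM insulin was added and A340 followed. Activity was taken as ΔA340/min over the initial 5 min.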

[2] = target: T1, Thioredoxin reductase 1, cytoplasmic (Rattus norvegicus) (UniProt O89049); experiment: Inhibition of NADPH-reduced rat recombinant TrxR1 assessed as […] by DTNB reduction assay
T1 sequence (whole entry): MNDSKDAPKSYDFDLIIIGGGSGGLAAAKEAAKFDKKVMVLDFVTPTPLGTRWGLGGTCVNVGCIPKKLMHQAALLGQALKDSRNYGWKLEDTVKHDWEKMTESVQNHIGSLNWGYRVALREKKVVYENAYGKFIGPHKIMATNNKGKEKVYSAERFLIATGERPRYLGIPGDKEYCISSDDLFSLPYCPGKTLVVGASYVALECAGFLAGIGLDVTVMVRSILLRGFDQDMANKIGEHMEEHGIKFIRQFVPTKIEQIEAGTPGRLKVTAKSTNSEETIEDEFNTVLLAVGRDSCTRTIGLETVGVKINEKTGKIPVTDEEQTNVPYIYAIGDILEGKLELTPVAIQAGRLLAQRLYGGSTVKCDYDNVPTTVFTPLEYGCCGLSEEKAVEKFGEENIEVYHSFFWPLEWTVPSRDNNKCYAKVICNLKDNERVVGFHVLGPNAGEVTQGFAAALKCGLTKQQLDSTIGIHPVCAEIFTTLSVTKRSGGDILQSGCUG
In short: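 Recombinant rat TrxR1 (50 nM), NADPH-reduced, was preincubated with ATO (0.05–5 μM) for 30 min in 50 mM Tris·HCl/1 mM EDTA pH 7.5 with 200 μM NADPH. Activity was then measured with 5 mM DTNB by following A412; the rate was the slope over the initial 2 min. Duplicate experiments; IC50 after 30-min incubation.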

MCF7 [3] = experiment: Inhibition of human MCF7 cell growth after 24 hrs by XTT assay; assay type: functional, cell-based
In short: (§1)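 MCF-7 cells in RPMI 1640/10% FCS were seeded at 6 × 10^3 cells per well, grown overnight, then exposed to ATO for 24 or 48 h. Medium was replaced with XTT labeling mixture for 3 h and A492 of the formazan read as the measure of proliferation/viability.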

[4] = target: T1, Thioredoxin reductase 1, cytoplasmic (Rattus norvegicus); experiment: Inhibition of NADPH-reduced rat recombinant TrxR1 at 0.1 uM attenuated in presence of 1 mM Glutathione after 30 minis
In short: (§2)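 NADPH-reduced rat TrxR (10 nM) with 2 μM human Trx, with or without 1 mM GSH, was incubated with ATO for 30 min in Tris/EDTA pH 7.5 containing 200 μM NADPH. Trx-system activity was read after adding 200 μM NADPH/160 μM insulin, as ΔA340/min over the initial 5 min.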

MCF7 [5] = experiment: Reduction of human MCF7 cell growth at 5.0 uM after 48 hrs by XTT assay; assay type: functional, cell-based; in short: as §1
MCF7 [6] = experiment: Reduction of human MCF7 cell growth at 2.5 uM after 48 hrs by XTT assay; assay type: functional, cell-based; in short: as §1
[7] = target: T1, Thioredoxin reductase 1, cytoplasmic (Rattus norvegicus); experiment: Inhibition of NADPH-reduced rat recombinant TrxR1 at 0.25 uM attenuated in presence of 1 mM Glutathione after 30 minis; in short: as §2
[8] = target: T1, Thioredoxin reductase 1, cytoplasmic (Rattus norvegicus); experiment: Inhibition of NADPH-reduced rat recombinant TrxR1 at >0.5 uM attenuated in presence of 1 mM Glutathione after 30 minis; in short: as §2

| Structure (SMILES) | Activity (MCF7 [1]) [%] | Activity (Escherichia coli) | Activity [2] | Activity (MCF7 [3]) | Activity [4] | Activity (MCF7 [5]) | Activity (MCF7 [6]) | Activity [7] | Activity [8] |
| --- | --- | --- | --- | --- | --- | --- | --- | --- | --- |
| CCCCS(=N)(=O)CCC(N)C(=O)O (centres undefined) [BUTHIONINE SULFOXIMINE] | 80 |  |  |  |  |  |  |  |  |
| O=[As][As+](=O)[O-] (centres undefined) |  | inactive | inactive | inactive | Active | Active | Active | Active | inactive |
